# Data from PMC6160361 (Circulation, 2018).
# Where two headings read alike, the source gives them in different places.
# B1: recombinant IgG1 antibody to oxLDL: recombinant IgG1 antibody to oxLDL infused in the GLACIER trial (antibody, chains of the INN, looked up, V domains shown)
# VH: EVQLLESGGGLVQPGGSLRLSCAASGFTFSNAWMSWVRQAPGKGLEWVSSISVGGHRTYYADSVKGRSTISRDNSKNTLYLQMNSLRAEDTAVYYCARIRVGPSGGAFDYWGQGTLVTVSS
# VL: QSVLTQPPSASGTPGQRVTISCSGSNTNIGKNYVSWYQQLPGTAPKLLIYANSNRPSGVPDRFSGSKSGTSASLAISGLRSEDEADYYCASWDASLNGWVFGGGTKLTVL
# Key:
# [1] = system: DRB1*07:01-p18^+CD4^+ T cells; format: cell-based, human
# [2] = Plasma lipid analysis of vaccinated Apoe^−/− mice; format: in vivo, mouse; conditions: Supplementary Figure 6; 1xCFA + 4xIFA
# Outline: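 Apoe−/− mice immunised 1xCFA + 4xIFA. Whole blood taken by cardiac puncture into EDTA at organ harvest and spun at 3000 × g for 15 min at 4°C. Plasma supernatant stored at −80°C to limit freeze/thaw, then sent for external lipid analysis.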
# peritoneal CD4^+ T cells [3] = format: in vivo, mouse; conditions: 1x CFA and 1x IFA, N=9-10
# DRB1*04:01 = DRB1*04:01 (Homo sapiens, UniProt P01903+P01911, A100K/A169T/F76Y/I96L/K127E/L162R/M171V/N62H/P40V/Q125Y/R42H/S133A/S149N/S66Y/V115G/V209L/W38E); assay: MHC class II competitive binding assay, DRB1*04:01; conditions: experimental competitive peptide binding
# Outline: (§1)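 Competitive inhibition assay using purified MHC class II molecules and a high-affinity radiolabelled MHC class II ligand. Binding given as IC50, taken as an approximation of Kd under the assay conditions. Test peptide stock in DMSO at 20 mg/ml, stored at −80°C.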
# peritoneal CD4^+ T cells [4] = format: in vivo, mouse
# [5] = system: p18:I-A^b+CD4^+ T cells (peritoneal); assay: p18:I-A^b tetramer staining of peritoneal CD4^+ T cells, Nur77^GFP Apoe^−/− mice; format: in vivo, mouse
# peritoneal CD4^+ T cells [6] = assay: TCR activation; format: in vivo, mouse
# p18 = conditions: vaccinated Apoe^−/− mice; Supplementary Figure 7
# [7] = system: p18:I-A^b+CD4^+ T cells (spleen); assay: p18:I-A^b tetramer staining of splenic CD4^+ T cells; format: in vivo, mouse
# Apoe^−/− mice = assay: Aortic atherosclerosis; format: in vivo, mouse; conditions: 50 μg p18, 1xCFA + 4xIFA, western diet 13 weeks; vs adjuvant only; N=8-9
# [8] = system: p18-specific CD4^+ T cells in human PBMC; assay: DRB1*07:01-p18 tetramer staining of human PBMC by flow cytometry; format: cell-based; conditions: sCVD N=14, no sCVD N=15
# DRB1*07:01 = DRB1*07:01 (Homo sapiens, UniProt P01903+P01911, A100R/A102G/A103Q/D57E/D86V/E43K/F76Y/K127E/L162R/M171V/P40G/Q125H/Q99D/R33Q/R42Y/R54Q/S133A/S66F/T210M/V115G/Y107V/Y59L/Y89S); assay: MHC class II competitive inhibition binding assay, DRB1*07:01; conditions: experimental competitive peptide binding
# Outline: as §1
# splenic CD4^+ T cells = assay: IL-10 ELISPOT of splenic CD4^+ T cells restimulated with p18; format: cell-based, mouse; conditions: splenic CD4^+ T cells with antigen presenting cells and p18, 24 hours; 1xCFA and 1xIFA; N=9-10
# DRB1*13:02 = DRB1*13:02 (Homo sapiens, UniProt P01903+P01911, A100E/A169T/K41T/L162R/M171V/P40S/Q125H/Q178H/Q39Y/Q99D/R42S/S66N/T262R/V115G/W38E/Y61H); assay: MHC class II competitive binding assay, DRB1*13:02; conditions: experimental competitive peptide binding
# Outline: as §1
# peritoneal Tregs = assay: IL-10 production and Nrp-1 of Tregs after p18 immunization; format: in vivo, mouse; conditions: N=7
# atherosclerosis patients = conditions: GLACIER trial; cited from earlier work
# [9] = spleen, vaccinated Apoe^−/− mice
molecule,measurement,setting,value
SLFFSAQPFEITAST [p18],Tregs co-expressing T-bet among DRB1*07:01-p18^+CD4^+ T cells,[1]; no sCVD,1.2±0.5%
same,FoxP3^+Rorγt^+ cells among p18-specific CD4^+ T cells,[1]; patients with sCVD,significant increase
same,Tregs co-expressing RORγt among DRB1*07:01-p18^+CD4^+ T cells,"[1]; sCVD donors, mean ± SEM",8.8±3.7%
same,Tregs co-expressing T-bet among DRB1*07:01-p18^+CD4^+ T cells,[1]; sCVD patients,4.1±1.4%
same,Tregs co-expressing RORγt among DRB1*07:01-p18^+CD4^+ T cells,[1]; sCVD^− participants,almost undetectable
same,fraction of p18-specific CD4^+ T cells that are FoxP3^+ Tregs,[1]; women with no sCVD,most
same,plasma lipids,[2],unchanged
same,abundance of Tregs in peritoneal cavity,peritoneal CD4^+ T cells [3]; Apoe^−/− mice on CD or WD,significantly increased
same,FoxP3^+Tbet^+ cells in peritoneal cavity,peritoneal CD4^+ T cells [3]; CD or WD,increased
same,FoxP3^+GATA3^+ cells in peritoneal cavity,peritoneal CD4^+ T cells [3],only observed in mice fed CD and not in mice fed WD
same,binding to DRB1*04:01,DRB1*04:01,binds
same,FoxP3 by intracellular staining of CD4^+ T cells,"peritoneal CD4^+ T cells [4]; Apoe^−/− mice, peritoneal, N=6, compared with YFP result",gave a similar result
same,CD25^+FoxP3^+CD4^+ T cells of all CD4^+ T cells,"peritoneal CD4^+ T cells [4]; peritoneal cavity, FoxP3^YFPcreApoe^−/− mice, 2 weeks after immunization, 1xCFA s.c. + 1xIFA i.p., from ~6%, N=7",~ 12%
same,"peritoneal p18:I-A^b+CD4^+ T cells, p18-immunized vs adjuvant","[5]; Apoe^−/− mice fed CD or WD, Supplementary Figure 5",did not observe any significant differences
same,ApoB p18-specific (PE- and APC-double positive) CD4^+ T cells,"[5]; increase vs adjuvant only, peritoneal, 1x CFA and 1x IFA, N=5-6",~ 3 -fold
same,CD25^+FoxP3^+ Tregs among p18:I-A^b+CD4^+ T cells,"[5]; peritoneal, p18 immunized, N=5-6",40%
same,Nur77^GFP+ cells among p18:I-A^b+CD4^+ T cells,"[5]; peritoneal, N=5-6",highly enriched
same,CD25^+FoxP3^+ Tregs among p18:I-A^b–CD4^+ T cells,"[5]; tetramer-negative cells, peritoneal, p18 immunized, N=5-6",9%
same,Nur77^GFP+ frequency among CD25^+FoxP3^+ Tregs vs all CD4^+ T cells,"peritoneal CD4^+ T cells [6]; mice immunized with p18, 24 hours after restimulation",further elevated
same,CD25^+FoxP3^+ Tregs in Nur77^GFP+ activated cell population,"peritoneal CD4^+ T cells [6]; p18 immunized mice, N=5-6, adjuvant only showed a similar fraction",significantly enriched
same,IgG1 antibodies to p18 in plasma,p18,detected
same,IgG2c antibodies to p18 in plasma,p18,detected
same,p18:I-A^b+CD4^+ T cells in spleen,"[7]; IL-10^GFP Apoe^−/− mice, N=4-5",increased
same,FoxP3 expression of splenic p18:I-A^b+CD4^+ T cells vs adjuvant,[7]; N=9-10,significantly more
same,splenic bulk FoxP3^+CD4^+ T cells vs adjuvant only,[7]; data not shown,did not find a significant difference
same,IL-10 production of p18:I-A^b+FoxP3^+CD4^+ T cells,"[7]; spleen, IL-10^GFP Apoe^−/− mice, N=4-5",significantly more than in adjuvant-only controls
same,IL-10 production of p18:I-A^b–FoxP3^+CD4^+ T cells,"[7]; spleen, tetramer-negative, N=4-5",did not increase
same,central memory cells (CD62L^+CD44^+) among memory p18:I-A^b+CD4^+ T cells,[7]; [9],20%
same,effector memory cells (CD62L^−CD44^+) among memory p18:I-A^b+CD4^+ T cells,[7]; [9],80%
same,p18:I-A^b+CD4^+ T cells with memory phenotype (CD44^+),[7]; [9],Most
same,"reduction of lesion size, aortic arch",Apoe^−/− mice,~ 35%
same,"reduction of lesion size, whole aorta",Apoe^−/− mice,~ 35%
same,trend in p18-specific CD4^+ T cells in sCVD patients vs no sCVD,[8],did not reach statistical significance
same,binding to DRB1*07:01,DRB1*07:01,binds
same,IL-10^+ spots (ELISPOT) vs adjuvant only,splenic CD4^+ T cells,significantly more
same,binding to DRB1*13:02,DRB1*13:02,binds
same,IL-10-producing cells among all Tregs,"peritoneal Tregs; FoxP3^+CD4^+ cells, vs adjuvant",significant expansion
same,inducible Tregs (Nrp-1 negative) among classical Tregs,peritoneal Tregs,Most
same,IL-10-producing iTregs (Nrp-1^−FoxP3^+CD4^+),"peritoneal Tregs; p18 immunized, from ~12%",~ 25%
B1,efficacy in imaging studies,atherosclerosis patients,failed to show efficacy
